Converted amounts (≈) assume the structure as drawn.
Assays:
[1] = Intrinsic clearance in human liver microsomes assessed per mg of protein; assay type: ADME; details: read-out: CLH
Method in brief: (§1)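 Compound incubated with liver microsomes (human for line 2, rat for line 3) and its concentration followed at up to 8 successive time points. Intrinsic pseudo-first-order decay rate constant (Clint) taken from linear regression of those concentrations and normalised to microsomal protein. Upper and lower bounds are 95% confidence levels from the regression.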

[2] = Intrinsic clearance in rat liver microsomes assessed per mg of protein; assay type: ADME; details: read-out: CLH; method in brief: as §1
[3] = Lipophilicity, Log P of the compound; assay type: physicochemical; details: octanol/water
[4] = Aqueous solubility of the compound at pH 6.5; assay type: physicochemical

Row | Structure (SMILES) | microsomal CLint [1] [µL/min/mg] | microsomal CLint [2] [µL/min/mg] | logP [3] | solubility [4] [µM]
1 | FCCCc1c[nH]c2ccccc12 |  |  | 2.8 | 
2 | FCC(F)Cc1c[nH]c2ccccc12 (stereo unspecified) | 212 | 142 | 2.5 | > 1720
3 | CC(F)(F)Cc1c[nH]c2ccccc12 | 508 | 226 | 2.8 | 820 (≈ 160 µg/mL)
4 | C[C@@H](F)[C@H](F)Cc1c[nH]c2ccccc12 (racemic) |  |  | 2.8 | 
5 | FC[C@H](F)[C@H](F)Cc1c[nH]c2ccccc12 (racemic) |  |  | 2.7 | 

Results, then the compound that gave them:

Row | microsomal CLint [1] [µL/min/mg] | microsomal CLint [2] [µL/min/mg] | logP [3] | solubility [4] [µM] | Structure (SMILES)
6 | 321 | 584 | 3 | 115 (≈ 24.1 µg/mL) | CC(F)(F)CCc1c[nH]c2ccccc12
7 | 513 | 182 | 3.3 | 200 (≈ 31.8 µg/mL) | CCCc1c[nH]c2ccccc12
8 | 372 | 294 | 2.9 |  | FC(F)CCc1c[nH]c2ccccc12
9 | 410 | 290 | 3.1 | 30 (≈ 6.4 µg/mL) | FC(F)(F)CCc1c[nH]c2ccccc12
10 | 271 | 644 | 3.1 | 182 (≈ 38.1 µg/mL) | CCC(F)(F)Cc1c[nH]c2ccccc12
11 | 245 | 492 | 2.8 | 277 (≈ 58 µg/mL) | FCC(F)CCc1c[nH]c2ccccc12 (stereo unspecified)
12 |  |  | 2.8 |  | C[C@H](F)[C@H](F)Cc1c[nH]c2ccccc12 (racemic)
13 |  |  | 2.7 |  | FC[C@@H](F)[C@H](F)Cc1c[nH]c2ccccc12 (racemic)

Reference: ChEMBL document CHEMBL3632616, “Fluorination Patterning: A Study of Structural Motifs That Impact Physicochemical Properties of Relevance to Drug Discovery” (J Med Chem, 2015)
